Test results reported in the M2OR odorant receptor database.

Columns and labels:
Conditions in all cases: stereoisomer not certain
A0A140T8K0 = test system: T1, A0A140T8K0
T1 sequence (whole entry): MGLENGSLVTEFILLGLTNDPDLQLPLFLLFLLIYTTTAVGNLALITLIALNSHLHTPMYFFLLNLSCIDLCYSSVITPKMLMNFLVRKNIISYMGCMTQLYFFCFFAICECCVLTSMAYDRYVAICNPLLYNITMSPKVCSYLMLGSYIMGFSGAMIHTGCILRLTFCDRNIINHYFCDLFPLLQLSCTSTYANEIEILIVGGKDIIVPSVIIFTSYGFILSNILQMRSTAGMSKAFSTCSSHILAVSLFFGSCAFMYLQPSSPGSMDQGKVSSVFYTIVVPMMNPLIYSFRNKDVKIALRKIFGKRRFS
Outline: (§1)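 Transient luciferase assays in mammalian cell lines were common, though methods varied by source. The values come from published papers and their supplementary material, with extra details from the original authors when needed. Responsive refers to a measured signal the original authors judged statistically different from baseline, and non-responsive (inactive) to the remainder.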

A0A140T8K4 = test system: T2, A0A140T8K4
T2 sequence (whole entry): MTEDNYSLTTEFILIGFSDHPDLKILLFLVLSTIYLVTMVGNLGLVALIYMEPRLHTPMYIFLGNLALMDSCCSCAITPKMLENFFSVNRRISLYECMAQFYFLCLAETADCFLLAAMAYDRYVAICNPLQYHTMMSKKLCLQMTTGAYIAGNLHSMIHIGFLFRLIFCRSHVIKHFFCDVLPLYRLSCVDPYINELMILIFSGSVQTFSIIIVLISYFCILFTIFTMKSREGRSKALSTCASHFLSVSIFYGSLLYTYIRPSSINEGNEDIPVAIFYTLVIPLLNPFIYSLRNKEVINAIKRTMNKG
Outline: as §1

A0A1L1SVG7 = test system: T3, A0A1L1SVG7
T3 sequence (whole entry): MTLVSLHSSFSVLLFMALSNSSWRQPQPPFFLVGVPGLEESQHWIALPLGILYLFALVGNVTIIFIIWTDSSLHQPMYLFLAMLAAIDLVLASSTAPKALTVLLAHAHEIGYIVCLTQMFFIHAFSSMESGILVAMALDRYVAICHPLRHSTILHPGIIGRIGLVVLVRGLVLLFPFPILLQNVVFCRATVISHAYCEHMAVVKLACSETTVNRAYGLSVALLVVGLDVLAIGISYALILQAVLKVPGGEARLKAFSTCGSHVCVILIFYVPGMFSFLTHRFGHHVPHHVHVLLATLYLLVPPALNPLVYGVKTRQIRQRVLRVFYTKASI
Outline: as §1

O10A2 H43R H207R K258T = test system: O10A2 H43R H207R K258T
Outline: as §1

O10A3 C8G = test system: O10A3 C8G
Outline: as §1

O10A6 = test system: O10A6
Outline: as §1

O10AD G65C = test system: O10AD G65C
Outline: as §1

O10D3 V134A R197K = test system: O10D3 V134A R197K
Outline: as §1

O10G4 L24P V195E = test system: O10G4 L24P V195E
Outline: as §1

O10G7 A18V P19Q G20A = test system: O10G7 A18V P19Q G20A
Outline: as §1
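Also: active if original authors judged signal statistically different from baseline.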

Chain of O10A6 (as listed by the source): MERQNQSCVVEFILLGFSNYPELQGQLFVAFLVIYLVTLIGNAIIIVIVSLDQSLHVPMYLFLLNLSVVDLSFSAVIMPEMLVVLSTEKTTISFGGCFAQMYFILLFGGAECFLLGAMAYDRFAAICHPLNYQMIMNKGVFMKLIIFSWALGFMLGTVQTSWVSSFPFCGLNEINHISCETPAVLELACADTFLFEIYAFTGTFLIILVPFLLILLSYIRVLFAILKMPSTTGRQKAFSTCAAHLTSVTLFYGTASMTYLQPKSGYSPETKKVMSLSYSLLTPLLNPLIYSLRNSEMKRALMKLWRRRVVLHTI
Chain of O10A3 C8G (as listed by the source): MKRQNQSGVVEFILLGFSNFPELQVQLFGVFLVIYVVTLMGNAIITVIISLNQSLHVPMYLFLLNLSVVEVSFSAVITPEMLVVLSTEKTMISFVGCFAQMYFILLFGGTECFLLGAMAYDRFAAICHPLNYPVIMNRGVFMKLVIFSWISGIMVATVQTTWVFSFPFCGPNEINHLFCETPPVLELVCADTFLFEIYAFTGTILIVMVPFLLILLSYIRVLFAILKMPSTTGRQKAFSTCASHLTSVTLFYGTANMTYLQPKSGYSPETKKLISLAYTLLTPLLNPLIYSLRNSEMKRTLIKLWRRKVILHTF
Chain of O10AD G65C (as listed by the source, stated change not applied): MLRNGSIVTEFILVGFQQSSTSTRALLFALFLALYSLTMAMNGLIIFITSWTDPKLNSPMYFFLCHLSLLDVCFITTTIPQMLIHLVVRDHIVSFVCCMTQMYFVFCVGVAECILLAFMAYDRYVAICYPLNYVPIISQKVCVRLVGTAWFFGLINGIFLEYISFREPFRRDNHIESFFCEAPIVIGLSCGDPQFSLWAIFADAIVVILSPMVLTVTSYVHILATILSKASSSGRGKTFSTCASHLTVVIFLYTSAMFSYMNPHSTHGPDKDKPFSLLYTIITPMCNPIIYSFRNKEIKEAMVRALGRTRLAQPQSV

Compound: CCCCC(Br)C(=O)O (centres undefined)
- odorant receptor agonist call (A0A140T8K0): inactive

Compound: Oc1ccccc1Br
- odorant receptor agonist call (A0A140T8K0): inactive

Compound: C=CCOC(=O)Cc1ccccc1
- odorant receptor agonist call (A0A140T8K0): inactive
- odorant receptor agonist call (A0A140T8K4): inactive
- odorant receptor agonist call (A0A1L1SVG7): inactive
- odorant receptor agonist call (O10A2 H43R H207R K258T): inactive
- odorant receptor agonist call (O10A3 C8G): inactive
- odorant receptor agonist call (O10A6): inactive
- odorant receptor agonist call (O10AD G65C): inactive
- odorant receptor agonist call (O10D3 V134A R197K): inactive
- odorant receptor agonist call (O10G4 L24P V195E): inactive
- odorant receptor agonist call (O10G7 A18V P19Q G20A): inactive

Compound: C=C(C)C1CC=C(C=O)CC1 (centres undefined)
- odorant receptor agonist call (A0A140T8K0): inactive

Compound: O=Cc1ccc2c(c1)OCO2
- odorant receptor agonist call (A0A140T8K0): inactive

Compound: C=CCc1ccccc1
- odorant receptor agonist call (A0A140T8K4): inactive
- odorant receptor agonist call (A0A1L1SVG7): inactive

Compound: CCC1CCC(=O)O1 (centres undefined)
- odorant receptor agonist call (A0A140T8K4): inactive
- odorant receptor agonist call (A0A1L1SVG7): inactive

Compound: CSSC
- odorant receptor agonist call (A0A140T8K0): inactive

Compound: COc1ccc(C=O)cc1
- odorant receptor agonist call (A0A140T8K0): inactive

Compound: O=Cc1ccccc1
- odorant receptor agonist call (A0A140T8K0): inactive

Compound: CCCCCCC(Br)C(=O)O (centres undefined)
- odorant receptor agonist call (A0A140T8K0): inactive

Compound: OCc1ccc2c(c1)OCO2
- odorant receptor agonist call (A0A140T8K0): inactive

Compound: CC(C=O)Cc1ccc2c(c1)OCO2 (centres undefined)
- odorant receptor agonist call (A0A140T8K0): inactive

Compound: O=CC=Cc1ccccc1
- odorant receptor agonist call (A0A140T8K0): inactive

Compound: Cc1ccc(OC(=O)Cc2ccccc2)cc1
- odorant receptor agonist call (A0A140T8K0): inactive

Compound: O=c1cc(O)c2ccccc2o1
- odorant receptor agonist call (A0A140T8K0): inactive
- odorant receptor agonist call (A0A140T8K4): inactive
- odorant receptor agonist call (A0A1L1SVG7): inactive
